Data: ChEMBL document CHEMBL3813688, “Synthesis, antitumor activity and mechanism of action of novel 1,3-thiazole derivatives containing hydrazide-hydrazone and carboxamide moiety” (Bioorg Med Chem Lett, 2016)
≈ marks a conversion by molar mass, not a printed value.

Experiments:
HepG2 [1] = assay: Cytotoxicity against human HepG2 cells assessed as cell growth inhibition at 20 ug/ml after 72 hrs by MTT assay; type: functional; conditions: HepG2, 72 h, read-out: GI
A549 [2] = assay: Cytotoxicity against human A549 cells assessed as cell growth inhibition after 72 hrs by MTT assay; type: functional, cell-based; conditions: A549, 72 h
Outline: (§1)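 MTT growth assay in human cancer lines (MCF-7, HepG2, BGC-823, HeLa, A549), 72 h after treatment; 5-fluorouracil as reference. IC50 (μg/mL) taken as concentration giving 50% growth inhibition versus untreated control.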

HeLa [3] = assay: Cytotoxicity against human HeLa cells assessed as cell growth inhibition after 72 hrs by MTT assay; type: functional, cell-based; outline: as §1
MCF7 [4] = assay: Cytotoxicity against human MCF7 cells assessed as cell growth inhibition after 72 hrs by MTT assay; type: functional, cell-based; conditions: MCF7, 72 h; outline: as §1
[5] = Cytotoxicity against human BCG823 cells assessed as cell growth inhibition after 72 hrs by MTT assay; type: functional, cell-based; conditions: BCG823, 72 h; outline: as §1
HepG2 [6] = assay: Cytotoxicity against human HepG2 cells assessed as cell growth inhibition after 72 hrs by MTT assay; type: functional, cell-based; conditions: HepG2, 72 h; outline: as §1
MCF7 [7] = assay: Cytotoxicity against human MCF7 cells assessed as cell growth inhibition at 20 ug/ml after 72 hrs by MTT assay; type: functional; conditions: MCF7, 72 h, read-out: GI
A549 [8] = assay: Cytotoxicity against human A549 cells assessed as cell growth inhibition at 20 ug/ml after 72 hrs by MTT assay; type: functional; conditions: A549, 72 h, read-out: GI
[9] = system: MCF-7, HepG2, BGC-823, HeLa, A549 cancer cell lines (Homo sapiens); assay: Cytotoxicity against human MCF-7, HepG2, BGC-823, HeLa and A549 cells assessed as cell growth inhibition at 20 ug/ml after 72 hrs by MTT assay; conditions: read-out: GI
HeLa [10] = assay: Cytotoxicity against human HeLa cells assessed as cell growth inhibition at 20 ug/ml after 72 hrs by MTT assay; type: functional; conditions: read-out: GI
[11] = Cytotoxicity against human BCG823 cells assessed as cell growth inhibition at 20 ug/ml after 72 hrs by MTT assay; type: functional; conditions: BCG823, 72 h, read-out: GI
HepG2 [12] = assay: Induction of apoptosis in human HepG2 cells assessed as necrotic cells at 3.64 ug/ml after 24 to 48 hrs by Annexin V-FITC/propidium iodide staining based flow cytometry (reference value: 1.8 %); type: functional
HepG2 [13] = assay: Induction of apoptosis in human HepG2 cells assessed as viable cells at 3.64 ug/ml after 24 to 48 hrs by Annexin V-FITC/propidium iodide staining based flow cytometry (reference value: 95.6 %); type: functional; conditions: read-out: Activity
HepG2 [14] = assay: Induction of apoptosis in human HepG2 cells assessed as late apoptotic cells at 1.82 ug/ml after 24 to 48 hrs by Annexin V-FITC/propidium iodide staining based flow cytometry (reference value: 0.1 %); type: functional
HepG2 [15] = assay: Induction of apoptosis in human HepG2 cells assessed as early apoptotic cells at 1.82 ug/ml after 24 to 48 hrs by Annexin V-FITC/propidium iodide staining based flow cytometry (reference value: 2.5 %); type: functional
HepG2 [16] = assay: Induction of apoptosis in human HepG2 cells assessed as late apoptotic cells at 3.64 ug/ml after 24 to 48 hrs by Annexin V-FITC/propidium iodide staining based flow cytometry (reference value: 0.1 %); type: functional
HepG2 [17] = assay: Induction of apoptosis in human HepG2 cells assessed as necrotic cells at 1.82 ug/ml after 24 to 48 hrs by Annexin V-FITC/propidium iodide staining based flow cytometry (reference value: 1.8 %); type: functional
[18] = Cytotoxicity against human HL7702 cells assessed as cell growth inhibition after 72 hrs by MTT assay; type: cell-based; conditions: L02, 72 h
HepG2 [19] = assay: Induction of apoptosis in human HepG2 cells assessed as viable cells at 1.82 ug/ml after 24 to 48 hrs by Annexin V-FITC/propidium iodide staining based flow cytometry (reference value: 95.6 %); type: functional; conditions: read-out: Activity
HepG2 [20] = assay: Induction of apoptosis in human HepG2 cells assessed as early apoptotic cells at 3.64 ug/ml after 24 to 48 hrs by Annexin V-FITC/propidium iodide staining based flow cytometry (reference value: 2.5 %); type: functional

Row | Compound | inhibition of growth at 20 µg/mL (HepG2 [1]) | IC50 (A549 [2]) | IC50 (HeLa [3]) | IC50 (MCF7 [4]) | IC50 [5] | IC50 (HepG2 [6]) | inhibition of growth at 20 µg/mL (MCF7 [7]) | inhibition of growth at 20 µg/mL (A549 [8]) | inhibition at 72 h, 20 ug/ml [9] | inhibition of growth at 20 µg/mL (HeLa [10]) | inhibition of growth at 20 µg/mL [11] | Activity (HepG2 [12]) | viability at 3.64 µg/mL (HepG2 [13]) | Activity (HepG2 [14]) | Activity (HepG2 [15]) | Activity (HepG2 [16]) | Activity (HepG2 [17]) | IC50 [18] | viability at 1.82 µg/mL (HepG2 [19]) | Activity (HepG2 [20])
1 | CNc1nc(C)c(C(=O)N/N=C/c2ccc(C(F)(F)F)cc2)s1 | < 30% | > 100 µg/mL | > 100 µg/mL | > 100 µg/mL | > 100 µg/mL | > 100 µg/mL | < 30% | < 30% | < 30% | < 30% | < 30% |  |  |  |  |  |  |  |  | 
2 | CNc1nc(C(F)(F)F)c(C(=O)N/N=C/c2cc(C(F)(F)F)cc(C(F)(F)F)c2)s1 | < 30% | > 100 µg/mL | > 100 µg/mL | > 100 µg/mL | > 100 µg/mL | > 100 µg/mL | < 30% | < 30% | < 30% | < 30% | < 30% |  |  |  |  |  |  |  |  | 
3 | CN(C(=O)NC(=O)c1ccc(C(F)(F)F)cc1)c1nc(C(F)(F)F)c(C(=O)N/N=C/c2ccccc2C(F)(F)F)s1 |  | 6.68 µg/mL (≈ 10.9 µM) | 3.76 µg/mL (≈ 6.15 µM) | 2.21 µg/mL (≈ 3.61 µM) | 2.53 µg/mL (≈ 4.14 µM) | 3.64 µg/mL (≈ 5.95 µM) |  |  |  |  |  | 3.2% | 77.9% | 0.4% | 7.8% | 0.3% | 0.3% | 12.4 µg/mL (≈ 20.3 µM) | 91.5% | 18.6%
4 | O=c1[nH]cc(F)c(=O)[nH]1 [FLUOROURACIL] |  | 10.5 µg/mL (≈ 80.7 µM) | 10.7 µg/mL (≈ 82.4 µM) | 10.8 µg/mL (≈ 83 µM) | 10.9 µg/mL (≈ 83.7 µM) |  |  |  |  |  |  |  |  |  |  |  |  | 14.5 µg/mL (≈ 112 µM) |  | 
5 | CNc1nc(C)c(C(=O)N/N=C/c2cc(C(F)(F)F)cc(C(F)(F)F)c2)s1 | < 30% | > 100 µg/mL | > 100 µg/mL | > 100 µg/mL | > 100 µg/mL | > 100 µg/mL | < 30% | < 30% | < 30% | < 30% | < 30% |  |  |  |  |  |  |  |  | 
6 | CNc1nc(C)c(C(=O)N/N=C/c2cccc(C(F)(F)F)c2)s1 | < 30% | > 100 µg/mL | > 100 µg/mL | > 100 µg/mL | > 100 µg/mL | > 100 µg/mL | < 30% | < 30% | < 30% | < 30% | < 30% |  |  |  |  |  |  |  |  | 
7 | CNc1nc(C)c(C(=O)N/N=C/c2ccccc2C(F)(F)F)s1 | < 30% | > 100 µg/mL | > 100 µg/mL | > 100 µg/mL | > 100 µg/mL | > 100 µg/mL | < 30% | < 30% | < 30% | < 30% | < 30% |  |  |  |  |  |  |  |  | 
8 | CNc1nc(C(F)(F)F)c(C(=O)N/N=C/c2cccc(C(F)(F)F)c2)s1 | < 30% | > 100 µg/mL | > 100 µg/mL | > 100 µg/mL | > 100 µg/mL | > 100 µg/mL | < 30% | < 30% | < 30% | < 30% | < 30% |  |  |  |  |  |  |  |  | 
9 | CN(C(=O)NC(=O)c1ccc(F)c(F)c1)c1nc(C(F)(F)F)c(C(=O)N/N=C/c2ccc(C(F)(F)F)cc2)s1 |  | 6.07 µg/mL (≈ 10.5 µM) | 5.1 µg/mL (≈ 8.8 µM) | 5.93 µg/mL (≈ 10.2 µM) | 3.85 µg/mL (≈ 6.64 µM) | 6.26 µg/mL (≈ 10.8 µM) |  |  |  |  |  |  |  |  |  |  |  | 13.2 µg/mL (≈ 22.9 µM) |  | 
10 | CNc1nc(C(F)(F)F)c(C(=O)N/N=C/c2ccc(C(F)(F)F)cc2)s1 | < 30% | > 100 µg/mL | > 100 µg/mL | > 100 µg/mL | > 100 µg/mL | > 100 µg/mL | < 30% | < 30% | < 30% | < 30% | < 30% |  |  |  |  |  |  |  |  | 
11 | CN(C(=O)NC(=O)c1ccc(F)c(F)c1)c1nc(C(F)(F)F)c(C(=O)N/N=C/c2cccc(C(F)(F)F)c2)s1 |  | 6.52 µg/mL (≈ 11.3 µM) | 4.21 µg/mL (≈ 7.27 µM) | 4.15 µg/mL (≈ 7.16 µM) | 4.46 µg/mL (≈ 7.7 µM) | 5.6 µg/mL (≈ 9.66 µM) |  |  |  |  |  |  |  |  |  |  |  | 23.5 µg/mL (≈ 40.5 µM) |  | 
12 | CN(C(=O)NC(=O)c1ccc(F)c(F)c1)c1nc(C(F)(F)F)c(C(=O)N/N=C/c2cc(C(F)(F)F)cc(C(F)(F)F)c2)s1 |  | 5.47 µg/mL (≈ 8.45 µM) | 4.45 µg/mL (≈ 6.87 µM) | 2.61 µg/mL (≈ 4.03 µM) | 3.51 µg/mL (≈ 5.42 µM) | 5.47 µg/mL (≈ 8.45 µM) |  |  |  |  |  |  |  |  |  |  |  | 20.1 µg/mL (≈ 31 µM) |  | 
13 | CN(C(=O)NC(=O)c1ccc(C(F)(F)F)cc1)c1nc(C(F)(F)F)c(C(=O)N/N=C/c2cccc(C(F)(F)F)c2)s1 |  | 6.66 µg/mL (≈ 10.9 µM) | 6.2 µg/mL (≈ 10.1 µM) | 8.95 µg/mL (≈ 14.6 µM) | 1.84 µg/mL (≈ 3.01 µM) | 7.95 µg/mL (≈ 13 µM) |  |  |  |  |  |  |  |  |  |  |  | 18 µg/mL (≈ 29.4 µM) |  | 
14 | CNc1nc(C(F)(F)F)c(C(=O)N/N=C/c2ccccc2C(F)(F)F)s1 | < 30% | > 100 µg/mL | > 100 µg/mL | > 100 µg/mL | > 100 µg/mL | > 100 µg/mL | < 30% | < 30% | < 30% | < 30% | < 30% |  |  |  |  |  |  |  |  | 
